Measurements taken from ChEMBL document CHEMBL3611968, “Reengineered tricyclic anti-cancer agents” (Bioorg Med Chem, 2015).
Activity calls are given as the source filed them. No cut-off for these calls is given here.

Experiments:
[1] = target: T1, D(4) dopamine receptor (Homo sapiens) (UniProt P21917); test: Binding affinity to dopamine D4 receptor (unknown origin) at 0.1 mM by radioligand displacement assay relative to control
T1 sequence (whole entry): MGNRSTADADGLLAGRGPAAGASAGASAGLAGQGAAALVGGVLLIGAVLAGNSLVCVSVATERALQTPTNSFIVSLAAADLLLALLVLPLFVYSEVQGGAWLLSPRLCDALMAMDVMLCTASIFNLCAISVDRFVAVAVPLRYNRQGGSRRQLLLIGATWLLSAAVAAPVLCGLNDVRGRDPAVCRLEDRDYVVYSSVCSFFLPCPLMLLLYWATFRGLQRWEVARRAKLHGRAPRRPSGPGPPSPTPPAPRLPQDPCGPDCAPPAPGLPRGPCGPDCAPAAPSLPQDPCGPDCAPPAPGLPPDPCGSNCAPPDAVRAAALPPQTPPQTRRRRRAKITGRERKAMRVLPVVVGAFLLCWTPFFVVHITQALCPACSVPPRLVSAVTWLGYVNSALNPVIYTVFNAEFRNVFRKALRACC

NCI-H1650 [2] = test: Cytotoxicity against human NCI-H1650 cells assessed as growth inhibition after 48 hrs by MTT assay; assay type: functional
In short: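 H1650 cells were exposed to drug for 48 h at five concentrations bracketing 1–40 μM in 10 μM steps, with MTT read-out. GI50 is given only where the data form a sigmoidal dose response.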

[3] = target: D(3) dopamine receptor (Homo sapiens) (UniProt P35462); test: Binding affinity to dopamine D3 receptor (unknown origin) at 0.1 mM by radioligand displacement assay relative to control
D(3) dopamine receptor (Homo sapiens), sequence (P35462 whole entry): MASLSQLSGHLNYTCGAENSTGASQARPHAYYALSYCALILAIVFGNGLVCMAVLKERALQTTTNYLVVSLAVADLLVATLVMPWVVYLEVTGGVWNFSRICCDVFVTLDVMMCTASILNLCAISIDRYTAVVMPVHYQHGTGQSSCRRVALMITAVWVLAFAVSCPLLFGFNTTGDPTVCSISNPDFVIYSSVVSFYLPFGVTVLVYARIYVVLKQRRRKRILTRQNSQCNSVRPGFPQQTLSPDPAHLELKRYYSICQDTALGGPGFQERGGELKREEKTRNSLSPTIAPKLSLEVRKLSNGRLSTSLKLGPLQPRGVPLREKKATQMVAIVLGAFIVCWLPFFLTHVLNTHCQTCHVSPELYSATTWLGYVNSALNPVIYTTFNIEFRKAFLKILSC

[4] = target: D(1A) dopamine receptor (Homo sapiens) (UniProt P21728); test: Binding affinity to dopamine D1 receptor (unknown origin) at 0.1 mM by radioligand displacement assay relative to control
D(1A) dopamine receptor (Homo sapiens), sequence (P21728 whole entry): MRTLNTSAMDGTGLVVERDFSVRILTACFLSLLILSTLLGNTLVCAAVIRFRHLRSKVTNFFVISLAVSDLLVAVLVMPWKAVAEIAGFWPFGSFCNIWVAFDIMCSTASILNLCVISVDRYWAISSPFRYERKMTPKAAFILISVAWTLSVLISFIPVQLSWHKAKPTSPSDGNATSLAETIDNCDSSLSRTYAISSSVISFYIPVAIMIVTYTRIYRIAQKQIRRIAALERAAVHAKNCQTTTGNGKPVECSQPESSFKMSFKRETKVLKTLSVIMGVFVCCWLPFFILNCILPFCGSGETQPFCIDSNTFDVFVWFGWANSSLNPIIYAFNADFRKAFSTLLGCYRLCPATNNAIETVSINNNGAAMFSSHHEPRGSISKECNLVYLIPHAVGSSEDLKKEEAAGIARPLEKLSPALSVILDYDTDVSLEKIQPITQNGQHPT

[5] = target: D(2) dopamine receptor (Homo sapiens) (UniProt P14416); test: Binding affinity to dopamine D2 receptor (unknown origin) at 0.1 mM by radioligand displacement assay relative to control
D(2) dopamine receptor (Homo sapiens), sequence (P14416 whole entry): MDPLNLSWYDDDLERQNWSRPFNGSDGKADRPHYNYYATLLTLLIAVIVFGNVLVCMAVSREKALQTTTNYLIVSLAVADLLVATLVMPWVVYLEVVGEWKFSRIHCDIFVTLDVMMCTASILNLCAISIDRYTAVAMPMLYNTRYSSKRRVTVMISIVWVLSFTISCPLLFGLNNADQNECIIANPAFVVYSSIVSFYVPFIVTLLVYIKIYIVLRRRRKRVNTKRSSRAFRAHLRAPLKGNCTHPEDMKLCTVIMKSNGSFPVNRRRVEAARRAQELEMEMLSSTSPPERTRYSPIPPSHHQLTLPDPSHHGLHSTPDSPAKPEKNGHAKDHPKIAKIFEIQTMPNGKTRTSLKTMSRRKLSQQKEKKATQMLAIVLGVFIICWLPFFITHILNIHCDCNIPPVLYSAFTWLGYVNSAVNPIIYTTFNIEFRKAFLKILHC

[6] = target: D(1B) dopamine receptor (Homo sapiens) (UniProt P21918); test: Binding affinity to dopamine D5 receptor (unknown origin) at 0.1 mM by radioligand displacement assay relative to control
D(1B) dopamine receptor (Homo sapiens), sequence (P21918 whole entry): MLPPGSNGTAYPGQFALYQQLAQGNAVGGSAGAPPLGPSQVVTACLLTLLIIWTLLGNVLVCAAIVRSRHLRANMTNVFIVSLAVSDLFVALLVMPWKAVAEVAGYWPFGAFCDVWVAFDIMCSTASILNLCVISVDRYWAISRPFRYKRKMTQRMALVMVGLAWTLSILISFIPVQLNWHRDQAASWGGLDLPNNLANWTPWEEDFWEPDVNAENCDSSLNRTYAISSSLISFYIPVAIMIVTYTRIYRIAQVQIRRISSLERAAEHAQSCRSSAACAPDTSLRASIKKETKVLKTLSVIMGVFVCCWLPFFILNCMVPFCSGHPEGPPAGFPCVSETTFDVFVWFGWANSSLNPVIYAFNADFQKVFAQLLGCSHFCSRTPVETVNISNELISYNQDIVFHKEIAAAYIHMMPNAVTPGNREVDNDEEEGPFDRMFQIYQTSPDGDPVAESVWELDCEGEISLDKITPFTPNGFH

[7] = target: RAC-alpha serine/threonine-protein kinase (Homo sapiens) (UniProt P31749); test: Inhibition of AKT phosphorylation in human NCI-H1650 cells at 20 to 40 uM after 12 hrs by Western blot analysis; assay type: cell-based
RAC-alpha serine/threonine-protein kinase (Homo sapiens), sequence (P31749 whole entry): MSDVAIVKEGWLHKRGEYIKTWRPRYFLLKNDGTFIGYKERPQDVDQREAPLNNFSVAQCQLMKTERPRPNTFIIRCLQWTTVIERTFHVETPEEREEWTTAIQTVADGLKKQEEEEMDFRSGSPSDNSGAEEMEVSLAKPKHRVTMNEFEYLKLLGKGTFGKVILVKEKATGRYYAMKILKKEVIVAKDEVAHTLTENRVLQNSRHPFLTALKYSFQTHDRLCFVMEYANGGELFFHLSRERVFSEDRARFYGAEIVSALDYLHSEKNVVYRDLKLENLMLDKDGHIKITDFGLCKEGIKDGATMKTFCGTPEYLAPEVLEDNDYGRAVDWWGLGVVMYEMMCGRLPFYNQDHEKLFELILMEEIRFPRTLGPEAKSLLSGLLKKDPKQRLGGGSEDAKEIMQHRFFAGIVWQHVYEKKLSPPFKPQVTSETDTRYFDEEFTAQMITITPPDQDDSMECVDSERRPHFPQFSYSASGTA

NCI-H1650 [8] = test: Inhibition of ERK phosphorylation in human NCI-H1650 cells at 20 to 40 uM after 12 hrs by Western blot analysis; assay type: cell-based
[9] = Oral bioavailability in mouse at 100 mg/kg; assay type: ADME, organism-based; details: in vivo
[10] = Cmax in mouse at 25 mg/kg, ip; assay type: ADME, organism-based; design: dose 25 mg/kg, route intraperitoneal; details: in vivo
[11] = Clearance in mouse at 1 mg/kg, iv; assay type: ADME, organism-based; details: in vivo
[12] = Bioavailability in mouse at 100 mg/kg, ip administered through DMA/solutol/water; assay type: ADME, organism-based; details: in vivo
[13] = Cmax in mouse at 25 mg/kg, po; assay type: ADME, organism-based; design: dose 25 mg/kg, route oral; details: in vivo
[14] = AUCinfinity in mouse at 25 mg/kg, po; assay type: ADME, organism-based; design: dose 25 mg/kg, route oral, time infinity; details: in vivo
[15] = Cmax in mouse at 100 mg/kg, ip administered through DMA/solutol/water; assay type: ADME, organism-based; design: dose 100 mg/kg, route intraperitoneal; details: in vivo
[16] = Tmax in mouse at 100 mg/kg, po; assay type: ADME, organism-based; details: in vivo
[17] = AUClast in mouse at 1 mg/kg, iv; assay type: ADME, organism-based; details: in vivo
[18] = Volume of distribution at steady state in mouse at 1 mg/kg, iv; assay type: ADME, organism-based; details: in vivo, read-out: Vdss
[19] = Half life in mouse at 1 mg/kg, iv; assay type: ADME, organism-based; details: in vivo
[20] = AUCinfinity in mouse at 1 mg/kg, iv; assay type: ADME, organism-based; design: dose 1 mg/kg, time infinity, route intravenous; details: in vivo
[21] = AUCinfinity in mouse at 100 mg/kg, ip administered through DMA/solutol/water; assay type: ADME, organism-based; design: dose 100 mg/kg, route intraperitoneal, time infinity; details: in vivo
[22] = AUClast in mouse at 25 mg/kg, ip; assay type: ADME, organism-based; details: in vivo
[23] = Cmax in mouse at 100 mg/kg, po; assay type: ADME, organism-based; design: dose 100 mg/kg, route oral; details: in vivo
[24] = AUClast in mouse at 100 mg/kg, po; assay type: ADME, organism-based; details: in vivo
[25] = Bioavailability in mouse at 25 mg/kg, ip; assay type: ADME, organism-based; details: in vivo
[26] = Tmax in mouse at 100 mg/kg, ip administered through DMA/solutol/water; assay type: ADME, organism-based; details: in vivo
[27] = Tmax in mouse at 25 mg/kg, po; assay type: ADME, organism-based; details: in vivo
[28] = AUCinfinity in mouse at 25 mg/kg, ip; assay type: ADME, organism-based; design: dose 25 mg/kg, time infinity, route intraperitoneal; details: in vivo
[29] = AUClast in mouse at 100 mg/kg, ip administered through DMA/solutol/water; assay type: ADME, organism-based; details: in vivo
[30] = Oral bioavailability in mouse at 25 mg/kg; assay type: ADME, organism-based; details: in vivo
[31] = Tmax in mouse at 25 mg/kg, ip; assay type: ADME, organism-based; details: in vivo
[32] = AUClast in mouse at 25 mg/kg, po; assay type: ADME, organism-based; details: in vivo

Molecule `COC(=O)NCCCN1c2ccccc2CCc2ccc(Cl)cc21` has an inhibition [1] of under 5%, a GI50 (NCI-H1650 [2]; NCI-H1650, 48 h) of over 40 µM and an inhibition [3] of under 5%. It also gave an inhibition [4] of under 5%, an inhibition [5] of under 5% and an inhibition [6] of under 10%.
With `O=S(=O)(NCCN1c2ccccc2Sc2ccc(Cl)cc21)c1ccc(Cl)cc1` the GI50 (NCI-H1650 [2]; NCI-H1650, 48 h) was 20 µM, the inhibition [7] was “Active” and the inhibition (NCI-H1650 [8]) was “Active”.
`O=S(=O)(NC[C@H](O)CN1c2ccccc2CCc2ccccc21)c1ccc(OC(F)(F)F)cc1` showed a bioavailability [9] of 50%, a Cmax [10] of 2240 ng/mL and a clearance [11] of 44 mL/min/kg. For the same molecule, the bioavailability [12] was 94%, the Cmax [13] was 1310 ng/mL and the AUC(0-inf) [14] was 3460 ng·h/mL. For the same molecule, the Cmax [15] was 6490 ng/mL, the GI50 (NCI-H1650 [2]; NCI-H1650, 48 h) was 15 µM and the Tmax [16] was 2 h. It also gave an AUC(0-t) [17] of 370 ng·h/mL, a Vd [18] of 1.61 L/kg and a half-life [19] of 0.81 h. The AUC(0-inf) [20] was 376 ng·h/mL, the AUC(0-inf) [21] was 34700 ng·h/mL and the AUC(0-t) [22] was 5700 ng·h/mL. For the same molecule, the Cmax [23] was 4880 ng/mL, the AUC(0-t) [24] was 18500 ng·h/mL and the bioavailability [25] was 62%. It also gave a Tmax [26] of 1 h, a Tmax [27] of 1 h and an AUC(0-inf) [28] of 5790 ng·h/mL. It also gave an AUC(0-t) [29] of 34700 ng·h/mL, a bioavailability [30] of 36% and a Tmax [31] of 1 h. For the same molecule, the AUC(0-t) [32] was 3300 ng·h/mL.
For `O=S(=O)(NCCCN1c2ccccc2CCc2ccc(Cl)cc21)c1ccc(Cl)cc1Cl`, the GI50 (NCI-H1650 [2]) was “inactive”.
For `O=S(=O)(NC1CCC2(OC1)c1ccccc1CCc1ccccc12)c1ccc(F)cc1` (stereo not drawn), the GI50 (NCI-H1650 [2]; NCI-H1650, 48 h) was 20 µM.
In the case of `O=S(=O)(NC1CCOC2(C1)c1ccccc1CCc1ccccc12)c1ccc(OC(F)(F)F)cc1` (stereo not drawn), the GI50 (NCI-H1650 [2]; NCI-H1650, 48 h) is reported as over 40 µM.
Work on `O=S(=O)(NCCCN1c2ccccc2CCc2cccnc21)c1ccc(Cl)cc1` yielded a GI50 (NCI-H1650 [2]; NCI-H1650, 48 h) of 27 µM.
In the case of `O=S(=O)(c1ccc(Cl)cc1)N1CCCCC1CCN1c2ccccc2CCc2ccccc21` (stereo not drawn), the GI50 (NCI-H1650 [2]) is reported as “inactive”.
For `O=S(=O)(NCCCCN1c2ccccc2CCc2ccc(Cl)cc21)c1ccc(C(F)(F)F)cc1`, the GI50 (NCI-H1650 [2]) was “inactive”.
For `O=S(=O)(NCCCCN1c2ccccc2CCc2ccc(Cl)cc21)c1ccc(Cl)cc1`, the GI50 (NCI-H1650 [2]) was “inactive”.
For `CN(CCCN1c2ccccc2CCc2ccc(Cl)cc21)S(=O)(=O)c1ccc(C(F)(F)F)cc1`, the GI50 (NCI-H1650 [2]) was “inactive”.
For `Cc1ccccc1S(=O)(=O)NCCCN1c2ccccc2Sc2ccc(Cl)cc21`, the GI50 (NCI-H1650 [2]) was “inactive”.
For `COC(=O)NCCN1c2ccccc2Sc2ccc(Cl)cc21`, the GI50 (NCI-H1650 [2]) was “inactive”.
Work on `CS(=O)(=O)c1ccc(S(=O)(=O)NCCCN2c3ccccc3CCc3ccc(Cl)cc32)cc1` yielded a GI50 (NCI-H1650 [2]; NCI-H1650, 48 h) of 15.1 µM.
With `CN(CCCN1c2ccccc2CCc2ccc(Cl)cc21)S(=O)(=O)c1ccc(OC(F)(F)F)cc1` the GI50 (NCI-H1650 [2]) was “inactive”.
For `O=S(=O)(NCCCN1c2ccccc2CCc2ccccc21)C(F)(F)F`, the GI50 (NCI-H1650 [2]) was “inactive”.
For `O=S(=O)(NCCCN1c2ccccc2CCc2ccc(Cl)cc21)c1ccc(Cl)cc1F`, the GI50 (NCI-H1650 [2]; NCI-H1650, 48 h) was 20.8 µM.
With `O=S(=O)(NCCCN1CCCCc2ccccc21)c1ccc(OC(F)(F)F)cc1` the GI50 (NCI-H1650 [2]) was “inactive”.
`O=S(=O)(NC[C@@H](O)CN1c2ccccc2CCc2ccccc21)c1ccc(OC(F)(F)F)cc1` gave a GI50 (NCI-H1650 [2]; NCI-H1650, 48 h) of 18 µM.
In the case of `O=S(=O)(NCCCN(c1ccccc1)c1cccc(Cl)c1)c1ccc(Cl)cc1`, the GI50 (NCI-H1650 [2]) is reported as “inactive”.
`O=S(=O)(NCCCN1c2ccccc2CCc2ncccc21)c1ccc(OC(F)(F)F)cc1` gave a GI50 (NCI-H1650 [2]; NCI-H1650, 48 h) of 27 µM.
For `O=S(=O)(NC1CCCC(=C2c3ccccc3CCc3ccccc32)C1)c1ccc(Cl)cc1` (stereo not drawn), the GI50 (NCI-H1650 [2]; NCI-H1650, 48 h) was 17 µM.
In the case of `O=S(=O)(NCCCN1CCCCc2ccccc21)c1ccc(Cl)cc1`, the GI50 (NCI-H1650 [2]) is reported as “inactive”.
For `O=S(=O)(NCCCN1c2ccccc2CCc2ccc(Cl)cc21)c1cc(Cl)sc1Cl`, the GI50 (NCI-H1650 [2]; NCI-H1650, 48 h) was 25 µM.
Work on `O=S(=O)(NC1CCC2(OC1)c1ccccc1CCc1ccccc12)c1ccc(OC(F)(F)F)cc1` (stereo not drawn) yielded a GI50 (NCI-H1650 [2]; NCI-H1650, 48 h) of 13 µM.
For `O=S(=O)(NCCCN(c1ccccc1)c1cccc(Cl)c1)c1ccc(C(F)(F)F)cc1`, the GI50 (NCI-H1650 [2]) was “inactive”.
Molecule `O=C(NCCCN1c2ccccc2CCc2ccc(Cl)cc21)Nc1ccc(OC(F)(F)F)cc1` has a GI50 (NCI-H1650 [2]; NCI-H1650, 48 h) of over 40 µM.
